One data set concerns HepG2. The experiment in a line: Induction of apoptosis in human HepG2 cells assessed as viable cells at 3 uM by annexinV staining (Rvb =95.0 %). Format: functional. Conditions: read-out: Activity.
Data set [1] deals with Serine/threonine-protein kinase Nek9 (Homo sapiens) (UniProt Q8TD19). The experiment in a line: Inhibition of NEK9 (unknown origin) assessed as remaining activity at 1 uM by Kinome scan method relative to control.
A short description of data set [2]: AUC (0 to t) in male Sprague-Dawley rat at 10 mg/kg, po measured for 24 hrs by LC-MS/MS analysis. Format: ADME, organism-based. Conditions: in vivo. In outline: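 Sprague-Dawley rats, single intravenous or oral dose. Parameters (half-life, AUC, bioavailability) reported in a supplementary table.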
In data set [3] the target is Myosin light chain kinase family member 4 (Homo sapiens) (UniProt Q86YV6). As to the kind of experiment: Inhibition of MYLK4 (unknown origin) assessed as remaining activity at 1 uM by Kinome scan method relative to control. In outline:
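KINOMEscan active-site competition binding assay at 1 μM against 468 kinases. Ctrl% = (test − positive control)/(negative control DMSO − positive control) × 100; lower values mean tighter binding.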

Data set [4] concerns the target Cyclin-dependent kinase 11A (Homo sapiens) (UniProt Q9UQ88). The experiment in a line: Inhibition of CDC2L2 (unknown origin) assessed as remaining activity at 1 uM by Kinome scan method relative to control. In outline:
(§1)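 Active-site-dependent competition-binding profiling (KINOMEscan) at 1 μM against a 468-kinase panel; compound supplied from a 10 mM DMSO stock. Read-out is ctrl% = (test signal − positive control signal)/(negative control signal − positive control signal) × 100. DMSO is the negative control (100%) and a control compound the positive control (0%). Lower ctrl% means tighter binding.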

Data set [5] deals with T1, Serine/threonine-protein kinase 4 (Homo sapiens, UniProt Q13043).
T1 sequence (Q13043 whole entry): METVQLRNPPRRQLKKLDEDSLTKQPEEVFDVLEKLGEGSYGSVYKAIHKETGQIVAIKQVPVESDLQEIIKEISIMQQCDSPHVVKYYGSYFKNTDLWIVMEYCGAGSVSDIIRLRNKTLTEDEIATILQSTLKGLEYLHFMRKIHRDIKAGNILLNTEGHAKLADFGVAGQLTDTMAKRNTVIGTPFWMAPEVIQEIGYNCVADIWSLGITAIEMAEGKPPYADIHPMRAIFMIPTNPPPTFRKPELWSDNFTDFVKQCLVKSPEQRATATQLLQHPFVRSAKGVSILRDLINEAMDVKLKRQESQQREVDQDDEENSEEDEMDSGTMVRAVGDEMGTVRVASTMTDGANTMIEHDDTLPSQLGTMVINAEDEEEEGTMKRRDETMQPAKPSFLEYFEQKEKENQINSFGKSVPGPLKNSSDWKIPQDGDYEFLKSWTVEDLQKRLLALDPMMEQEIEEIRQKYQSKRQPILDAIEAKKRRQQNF
The experiment in a line: Inhibition of recombinant His-tagged full-length MST1 (unknown origin) expressing in Escherichia coli assessed as MOB1a phosphorylation level incubated for 30 min in the presence of 10 uM ATP by immunoblot analysis.

Data set [6] has as its target Glycogen synthase kinase-3 alpha (Homo sapiens) (UniProt P49840). The experiment in a line: Inhibition of GSK3alpha (unknown origin) assessed as remaining activity at 1 uM by Kinome scan method relative to control.
Data set [7] has as its target Bone morphogenetic protein receptor type-2 (Homo sapiens) (UniProt Q13873). As to the kind of experiment: Inhibition of BMPR2 (unknown origin) assessed as remaining activity at 1 uM by Kinome scan method relative to control. In outline:
(§2)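 Active-site-dependent competition-binding (KINOMEscan) panel of 468 kinases, test compound at 1 μM (from a 10 mM DMSO stock). Read-out is ctrl% = (test signal − positive control signal)/(negative control signal − positive control signal) × 100. DMSO is the negative control (100%) and a control compound is the positive control (0%). Lower ctrl% means tighter binding.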

In data set [8] the target is Tyrosine-protein kinase JAK1 (Homo sapiens, UniProt P23458). The experiment in a line: Inhibition of JAK1 JH2 domain (unknown origin) assessed as remaining activity at 1 uM by Kinome scan method relative to control.
Data set [9] addresses Leukocyte tyrosine kinase receptor (Homo sapiens) (UniProt P29376). As to the kind of experiment: Inhibition of LTK (unknown origin) assessed as remaining activity at 1 uM by Kinome scan method relative to control.
Data set [10] concerns the target Interferon-induced, double-stranded RNA-activated protein kinase (Homo sapiens) (UniProt P19525). The experiment in a line: Inhibition of PRKR (unknown origin) assessed as remaining activity at 1 uM by Kinome scan method relative to control.
Data set [11] deals with SRSF protein kinase 1 (Homo sapiens) (UniProt Q96SB4). As to the kind of experiment: Inhibition of SRPK1 (unknown origin) assessed as remaining activity at 1 uM by Kinome scan method relative to control.
For another data set, the system named is Mus musculus. As to the kind of experiment: Anti-colitis activity against DSS-induced mouse assessed as high number in nuclear YAP-positive cells at 1 mg/kg, ip administrated daily for 8 days by IHC staining. The following applies: Colon, time 8.0 day. Format: functional, organism-based. The essentials:
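Wild-type mice received oral DSS for 7 days with vehicle or 1 mg/kg daily. Colon sections were stained by IHC for YAP, BrdU and Ki67, and positive cells were quantified per animal. Means ± SD, n = 10, Student's t test.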

Data set [12] deals with Serine/threonine-protein kinase TAO2 (Homo sapiens, UniProt Q9UL54). As to the kind of experiment: Binding affinity to TAOK2 (unknown origin) assessed as dissociation constant.
The target in data set [13] is Tyrosine-protein kinase ITK/TSK (Homo sapiens) (UniProt Q08881). The experiment in a line: Inhibition of ITK (unknown origin) assessed as remaining activity at 1 uM by Kinome scan method relative to control.
Data set [14] deals with Phosphatidylinositol 4,5-bisphosphate 3-kinase catalytic subunit beta isoform (Homo sapiens) (UniProt P42338). The experiment in a line: Inhibition of PIK3CB (unknown origin) assessed as remaining activity at 1 uM by Kinome scan method relative to control.
Data set [15] deals with ALK tyrosine kinase receptor (Homo sapiens), Q9UM73 [L1196M]. The experiment in a line: Inhibition of ALK L1196M mutant (unknown origin) assessed as remaining activity at 1 uM by Kinome scan method relative to control. The essentials:
as §2

Data set [16] can be described thus: Oral bioavailability in male Sprague-Dawley rat at 10 mg/kg measured for 24 hrs by LC-MS/MS analysis. Format: ADME, organism-based. The following applies: in vivo.
The test system of data set [17] is Receptor-type tyrosine-protein kinase FLT3 (Homo sapiens), P36888 [D835V]. As to the kind of experiment: Inhibition of FLT3 D835V mutant (unknown origin) assessed as remaining activity at 1 uM by Kinome scan method relative to control.
Data set [18] has as its target Calcium/calmodulin-dependent protein kinase type 1D (Homo sapiens) (UniProt Q8IU85). The experiment in a line: Inhibition of CAMK1D (unknown origin) assessed as remaining activity at 1 uM by Kinome scan method relative to control. In outline:
as §1

Data set [19] deals with Angiopoietin-1 receptor (Homo sapiens) (UniProt Q02763). The experiment in a line: Inhibition of TIE2 (unknown origin) assessed as remaining activity at 1 uM by Kinome scan method relative to control.
In data set [20] the target is Discoidin domain-containing receptor 2 (Homo sapiens) (UniProt Q16832). As to the kind of experiment: Inhibition of DDR2 (unknown origin) assessed as remaining activity at 1 uM by Kinome scan method relative to control.
Data set [21] has as its target Mitogen-activated protein kinase kinase kinase 1 (Homo sapiens) (UniProt Q13233). The experiment in a line: Inhibition of MAP3K1 (unknown origin) assessed as remaining activity at 1 uM by Kinome scan method relative to control.

Calls of active or inactive are those of the source. The rule behind the calls is not given here.

Sequence of Mitogen-activated protein kinase kinase kinase 1 (Homo sapiens) (Q13233 whole entry): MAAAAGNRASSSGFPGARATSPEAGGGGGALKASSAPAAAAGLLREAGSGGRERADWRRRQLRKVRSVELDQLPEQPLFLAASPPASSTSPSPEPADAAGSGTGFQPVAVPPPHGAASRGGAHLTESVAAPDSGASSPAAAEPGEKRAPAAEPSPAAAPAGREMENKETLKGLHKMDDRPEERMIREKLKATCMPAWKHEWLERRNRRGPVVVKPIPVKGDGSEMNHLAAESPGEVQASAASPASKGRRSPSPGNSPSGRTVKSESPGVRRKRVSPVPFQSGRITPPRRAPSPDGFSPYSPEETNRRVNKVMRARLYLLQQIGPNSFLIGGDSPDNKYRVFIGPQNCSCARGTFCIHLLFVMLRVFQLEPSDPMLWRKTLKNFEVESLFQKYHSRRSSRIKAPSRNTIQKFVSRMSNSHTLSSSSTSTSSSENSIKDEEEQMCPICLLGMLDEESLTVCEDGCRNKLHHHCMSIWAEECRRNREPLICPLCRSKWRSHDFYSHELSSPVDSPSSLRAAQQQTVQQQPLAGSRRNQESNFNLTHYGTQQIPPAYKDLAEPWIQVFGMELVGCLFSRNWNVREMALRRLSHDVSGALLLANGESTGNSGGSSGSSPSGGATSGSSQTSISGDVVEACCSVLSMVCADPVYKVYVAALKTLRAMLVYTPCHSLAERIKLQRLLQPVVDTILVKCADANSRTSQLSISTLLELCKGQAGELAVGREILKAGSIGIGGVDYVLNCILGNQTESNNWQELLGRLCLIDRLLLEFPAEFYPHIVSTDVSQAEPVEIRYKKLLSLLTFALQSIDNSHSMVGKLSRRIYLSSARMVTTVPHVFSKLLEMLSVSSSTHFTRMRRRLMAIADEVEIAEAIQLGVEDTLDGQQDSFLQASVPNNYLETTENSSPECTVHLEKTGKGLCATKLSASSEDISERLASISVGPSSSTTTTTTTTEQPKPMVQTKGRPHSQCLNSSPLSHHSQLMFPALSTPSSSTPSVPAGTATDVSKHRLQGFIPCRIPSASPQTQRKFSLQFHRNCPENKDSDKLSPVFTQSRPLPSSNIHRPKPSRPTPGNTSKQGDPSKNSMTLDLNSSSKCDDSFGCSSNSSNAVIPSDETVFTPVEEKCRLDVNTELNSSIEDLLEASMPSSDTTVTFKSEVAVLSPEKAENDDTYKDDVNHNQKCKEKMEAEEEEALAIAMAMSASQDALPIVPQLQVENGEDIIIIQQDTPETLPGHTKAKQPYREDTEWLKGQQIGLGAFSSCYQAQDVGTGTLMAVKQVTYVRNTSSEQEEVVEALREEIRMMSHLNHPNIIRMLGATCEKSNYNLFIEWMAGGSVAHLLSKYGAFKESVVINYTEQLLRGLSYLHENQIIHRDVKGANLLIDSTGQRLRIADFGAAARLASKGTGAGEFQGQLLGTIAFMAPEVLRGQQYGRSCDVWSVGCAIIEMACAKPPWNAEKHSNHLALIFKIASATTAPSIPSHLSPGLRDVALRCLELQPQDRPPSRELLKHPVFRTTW
Sequence of Bone morphogenetic protein receptor type-2 (Homo sapiens) (Q13873 whole entry): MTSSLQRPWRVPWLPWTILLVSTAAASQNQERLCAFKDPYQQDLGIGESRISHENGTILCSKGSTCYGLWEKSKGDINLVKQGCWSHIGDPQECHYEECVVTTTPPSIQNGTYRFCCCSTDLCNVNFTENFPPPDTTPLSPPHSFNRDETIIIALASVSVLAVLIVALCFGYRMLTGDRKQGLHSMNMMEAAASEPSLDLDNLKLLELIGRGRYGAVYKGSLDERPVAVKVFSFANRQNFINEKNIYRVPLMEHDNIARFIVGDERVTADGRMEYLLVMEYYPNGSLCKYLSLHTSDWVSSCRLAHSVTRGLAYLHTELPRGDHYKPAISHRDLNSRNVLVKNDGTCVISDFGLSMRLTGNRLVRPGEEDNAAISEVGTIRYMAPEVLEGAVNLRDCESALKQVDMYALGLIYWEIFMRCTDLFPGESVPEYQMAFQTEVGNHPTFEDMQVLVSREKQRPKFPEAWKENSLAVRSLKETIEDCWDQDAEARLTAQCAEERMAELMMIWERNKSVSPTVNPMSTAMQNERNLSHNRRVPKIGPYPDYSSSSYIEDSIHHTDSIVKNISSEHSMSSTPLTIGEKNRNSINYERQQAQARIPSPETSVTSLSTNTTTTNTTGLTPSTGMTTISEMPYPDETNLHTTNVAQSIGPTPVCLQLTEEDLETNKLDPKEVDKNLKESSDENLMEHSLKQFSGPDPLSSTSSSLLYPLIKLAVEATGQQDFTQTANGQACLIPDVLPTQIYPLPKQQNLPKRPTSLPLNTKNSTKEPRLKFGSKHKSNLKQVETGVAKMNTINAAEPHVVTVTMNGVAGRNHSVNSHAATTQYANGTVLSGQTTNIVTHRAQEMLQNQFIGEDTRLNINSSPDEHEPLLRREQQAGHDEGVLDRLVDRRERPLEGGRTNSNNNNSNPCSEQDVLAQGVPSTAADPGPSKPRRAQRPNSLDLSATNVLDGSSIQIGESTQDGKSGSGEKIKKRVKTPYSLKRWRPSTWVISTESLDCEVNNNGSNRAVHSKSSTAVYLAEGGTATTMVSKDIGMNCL
Sequence of Myosin light chain kinase family member 4 (Homo sapiens) (Q86YV6 whole entry): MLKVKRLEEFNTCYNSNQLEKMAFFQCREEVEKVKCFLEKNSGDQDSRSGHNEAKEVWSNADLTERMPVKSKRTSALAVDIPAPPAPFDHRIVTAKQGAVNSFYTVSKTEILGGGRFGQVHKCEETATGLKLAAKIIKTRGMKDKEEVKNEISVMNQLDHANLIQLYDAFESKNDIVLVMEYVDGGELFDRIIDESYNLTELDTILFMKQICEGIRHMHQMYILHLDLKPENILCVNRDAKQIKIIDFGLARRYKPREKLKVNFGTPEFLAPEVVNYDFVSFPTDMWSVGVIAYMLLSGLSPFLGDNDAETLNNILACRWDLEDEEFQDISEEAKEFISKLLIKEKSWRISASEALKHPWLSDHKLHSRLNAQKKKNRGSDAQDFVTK
Sequence of ALK tyrosine kinase receptor (Homo sapiens), Q9UM73 [L1196M] (Q9UM73 whole entry L1196M, looked up): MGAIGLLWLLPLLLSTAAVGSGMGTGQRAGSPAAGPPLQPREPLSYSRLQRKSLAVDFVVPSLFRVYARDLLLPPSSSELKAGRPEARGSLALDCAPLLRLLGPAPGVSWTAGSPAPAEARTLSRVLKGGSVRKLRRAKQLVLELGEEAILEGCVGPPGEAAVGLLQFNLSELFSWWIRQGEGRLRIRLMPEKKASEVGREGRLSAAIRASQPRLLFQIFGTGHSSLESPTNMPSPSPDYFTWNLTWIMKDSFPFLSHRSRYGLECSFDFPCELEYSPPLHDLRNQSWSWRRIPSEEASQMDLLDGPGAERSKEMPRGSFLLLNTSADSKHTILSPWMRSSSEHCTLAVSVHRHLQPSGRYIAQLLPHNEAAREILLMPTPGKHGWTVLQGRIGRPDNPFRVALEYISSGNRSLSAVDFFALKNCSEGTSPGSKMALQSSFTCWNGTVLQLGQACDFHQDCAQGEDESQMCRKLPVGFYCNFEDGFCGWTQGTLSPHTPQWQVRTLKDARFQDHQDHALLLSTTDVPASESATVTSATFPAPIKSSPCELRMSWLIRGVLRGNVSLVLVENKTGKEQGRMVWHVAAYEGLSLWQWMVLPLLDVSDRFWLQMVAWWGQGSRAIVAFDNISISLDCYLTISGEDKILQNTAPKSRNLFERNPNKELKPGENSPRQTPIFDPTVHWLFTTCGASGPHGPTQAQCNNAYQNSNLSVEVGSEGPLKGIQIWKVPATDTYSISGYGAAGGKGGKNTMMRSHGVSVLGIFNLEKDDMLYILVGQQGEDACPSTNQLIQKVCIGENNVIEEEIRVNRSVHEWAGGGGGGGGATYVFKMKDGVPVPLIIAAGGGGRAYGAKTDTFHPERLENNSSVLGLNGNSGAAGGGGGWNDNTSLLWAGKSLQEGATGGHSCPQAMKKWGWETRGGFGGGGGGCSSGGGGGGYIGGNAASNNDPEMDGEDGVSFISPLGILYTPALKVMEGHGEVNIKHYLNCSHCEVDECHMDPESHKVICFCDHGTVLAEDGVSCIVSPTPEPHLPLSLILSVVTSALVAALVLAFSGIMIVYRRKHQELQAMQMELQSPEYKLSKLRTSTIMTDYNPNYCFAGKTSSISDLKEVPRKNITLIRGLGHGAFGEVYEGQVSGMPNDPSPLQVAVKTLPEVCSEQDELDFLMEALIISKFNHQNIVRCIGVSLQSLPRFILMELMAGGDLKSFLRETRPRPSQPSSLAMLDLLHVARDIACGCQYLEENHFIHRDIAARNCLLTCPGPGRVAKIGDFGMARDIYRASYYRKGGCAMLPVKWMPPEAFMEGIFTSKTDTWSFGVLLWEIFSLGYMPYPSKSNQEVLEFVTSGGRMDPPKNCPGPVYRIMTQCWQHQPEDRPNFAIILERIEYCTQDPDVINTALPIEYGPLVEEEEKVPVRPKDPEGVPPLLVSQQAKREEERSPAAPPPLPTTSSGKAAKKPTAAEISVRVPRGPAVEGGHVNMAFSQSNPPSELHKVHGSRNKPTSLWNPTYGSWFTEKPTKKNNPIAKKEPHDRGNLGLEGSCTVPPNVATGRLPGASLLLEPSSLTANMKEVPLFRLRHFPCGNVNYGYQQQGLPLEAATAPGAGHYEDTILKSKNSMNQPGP
Sequence of Interferon-induced, double-stranded RNA-activated protein kinase (Homo sapiens) (P19525 whole entry): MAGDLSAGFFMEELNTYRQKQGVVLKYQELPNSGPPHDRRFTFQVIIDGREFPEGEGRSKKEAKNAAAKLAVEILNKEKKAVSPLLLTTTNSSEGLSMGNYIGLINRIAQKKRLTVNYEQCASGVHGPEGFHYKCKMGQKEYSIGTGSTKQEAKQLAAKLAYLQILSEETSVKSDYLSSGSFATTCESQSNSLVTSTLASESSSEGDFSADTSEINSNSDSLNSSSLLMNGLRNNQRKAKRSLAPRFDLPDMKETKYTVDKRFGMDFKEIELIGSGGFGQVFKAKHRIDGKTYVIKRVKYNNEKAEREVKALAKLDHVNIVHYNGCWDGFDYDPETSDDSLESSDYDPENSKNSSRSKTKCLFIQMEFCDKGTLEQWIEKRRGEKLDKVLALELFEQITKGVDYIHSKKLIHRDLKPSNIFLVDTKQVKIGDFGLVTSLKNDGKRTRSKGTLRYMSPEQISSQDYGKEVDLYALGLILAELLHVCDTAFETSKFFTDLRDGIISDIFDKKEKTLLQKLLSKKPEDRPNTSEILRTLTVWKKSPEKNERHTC

For orientation: AUC(0-t) means exposure summed from dosing to a finite time, without extrapolation to infinity. Read a high AUC(0-t) as high exposure. The IC50 is the concentration that gives 50% inhibition. In general, Kd refers to a measure of binding affinity in units of concentration. By bioavailability is commonly meant the share of a dose that reaches the circulation, judged against a reference dose that is usually intravenous. Read a low bioavailability as poor availability. Take `CN1C(=O)c2sccc2N(C)c2nc(Nc3ccc(S(N)(=O)=O)cc3)ncc21`: in the data set with HepG2, the viability at 3 µM stood at 95%. The Activity in [1] was 94%; in [3] it was 89%; in data set [4], 97%; in data set [6] it was 100%; in data set [7], 100%; in [8], 4.3%. Moreover, the Activity in [9] amounted to 100%; in data set [10], 100%; in data set [11] it was 65%; in data set [13], 97%; in data set [14], 72%; in data set [15], 100%. Also, the Activity was 18% in data set [17]; 100% in [18]; 74% in data set [19]; 100% in [20]; 48% in data set [21]. For the same compound, in data set [2], the exposure AUC(0-t) at 24 h turned out to be 993 ng·h/mL. In [5], the IC50 was 164 nM. Further, in the data set on Mus musculus, the outcome was Active. The Kd in data set [12] came to 100 nM. The compound further returned a bioavailability in [16] of 39.5%.
